Results reported in ChEMBL document CHEMBL1156966, “A new cytotoxic tambjamine alkaloid from the Azorean nudibranch Tambja ceutae” (Bioorg Med Chem Lett, 2010).

Columns and labels:
Caco-2 = experiment: Cytotoxicity against human Caco-2 cells after 48 hrs by MTT assay; format: functional, cell-based; conditions: Caco-2, 48 h
In short: (§1)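 Cells exposed 48 h to a range of concentrations, then counted. Viability and proliferation read by MTT, which measures mitochondrial dehydrogenase activity.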

HeLa = experiment: Cytotoxicity against human HeLa cells after 48 hrs by MTT assay; format: functional, cell-based; in short: as §1
C6 = experiment: Cytotoxicity against rat C6 cells after 48 hrs by MTT assay; format: functional, cell-based; conditions: C6, 48 h; in short: as §1
H9c2 = experiment: Cytotoxicity against rat H9c2 cells after 48 hrs by MTT assay; format: cell-based; conditions: H9c2, 48 h; in short: as §1
3T3-L1 = experiment: Cytotoxicity against mouse 3T3L1 cells after 48 hrs by MTT assay; format: cell-based; conditions: 3T3-L1, 48 h; in short: as §1

With `COC1=CC(c2ccc[nH]2)=N/C1=C/c1[nH]c(-c2ccc[nH]2)cc1OC` the IC50 (Caco-2) was 91 µM, the IC50 (HeLa) was 70 µM and the IC50 (C6) was 7 µM. For the same molecule, the IC50 (H9c2) was 107 µM and the IC50 (3T3-L1) was 24 µM.

For `COC1=CC(c2ccc[nH]2)=N/C1=C\NCCC(C)C` [TAMBJAMINE K], the IC50 (Caco-2) was 0.0035 µM, the IC50 (HeLa) was 14.6 µM and the IC50 (C6) was 14 µM. It also gave an IC50 (H9c2) of 2.7 µM and an IC50 (3T3-L1) of 19 µM.
